Source: ChEMBL document CHEMBL1126822, “7 alpha-Methyl- and 11 beta-ethoxy-substitution of [125I]-16 alpha-iodoestradiol: effect on estrogen receptor-mediated target tissue uptake” (J Med Chem, 1993)

molecular target: Estrogen receptor (Mus musculus) (UniProt O08537+P19785); experiment: Binding affinity at murine estrogen receptor by [3H]estradiol displacement.; type: protein assay
Procedure, shortened: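 Competitive binding in murine uterine cytoplasmic extracts, incubated 18 h at 0-4 °C with 20 nM [3H]estradiol, with or without competing steroids from 2 nM to 20 μM. RBA = 100 × ratio of competitor to unlabeled estradiol concentration giving 50% competition of specific [3H]estradiol binding. Mean of three experiments with SD.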

Chain of Estrogen receptor (Mus musculus) (O08537 whole entry, looked up): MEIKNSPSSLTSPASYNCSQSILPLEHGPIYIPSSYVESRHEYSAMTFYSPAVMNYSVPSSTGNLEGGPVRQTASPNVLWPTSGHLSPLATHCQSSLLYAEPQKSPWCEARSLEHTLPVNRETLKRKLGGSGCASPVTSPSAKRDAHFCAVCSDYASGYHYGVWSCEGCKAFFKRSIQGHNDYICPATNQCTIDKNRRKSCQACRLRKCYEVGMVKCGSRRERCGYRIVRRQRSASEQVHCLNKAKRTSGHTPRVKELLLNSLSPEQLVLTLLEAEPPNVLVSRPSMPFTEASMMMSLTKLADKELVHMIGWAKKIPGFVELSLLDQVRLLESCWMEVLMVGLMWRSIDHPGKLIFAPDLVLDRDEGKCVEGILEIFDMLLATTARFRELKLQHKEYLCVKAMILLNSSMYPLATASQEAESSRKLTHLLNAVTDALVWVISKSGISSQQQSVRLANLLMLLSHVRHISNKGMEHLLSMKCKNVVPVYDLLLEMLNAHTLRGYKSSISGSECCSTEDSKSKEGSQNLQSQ
Chain of Estrogen receptor (Mus musculus) (P19785 whole entry, looked up): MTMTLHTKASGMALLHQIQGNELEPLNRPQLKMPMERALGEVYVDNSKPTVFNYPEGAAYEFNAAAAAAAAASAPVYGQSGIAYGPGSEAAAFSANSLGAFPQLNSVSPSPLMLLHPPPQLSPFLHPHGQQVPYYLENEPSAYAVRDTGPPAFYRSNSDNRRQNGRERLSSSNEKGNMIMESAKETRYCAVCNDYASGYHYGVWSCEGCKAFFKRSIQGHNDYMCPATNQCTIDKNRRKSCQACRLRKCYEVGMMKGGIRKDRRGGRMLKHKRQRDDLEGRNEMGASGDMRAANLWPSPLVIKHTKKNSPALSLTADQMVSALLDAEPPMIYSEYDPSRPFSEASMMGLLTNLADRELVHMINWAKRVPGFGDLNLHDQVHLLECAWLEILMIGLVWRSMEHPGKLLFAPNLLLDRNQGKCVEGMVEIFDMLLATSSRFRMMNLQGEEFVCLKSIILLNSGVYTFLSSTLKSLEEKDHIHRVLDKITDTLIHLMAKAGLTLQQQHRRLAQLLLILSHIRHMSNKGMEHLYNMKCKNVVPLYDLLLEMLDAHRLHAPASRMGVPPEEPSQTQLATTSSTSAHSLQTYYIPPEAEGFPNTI

SMILES | relative binding affinity (RBA)
CCO[C@H]1C[C@]2(C)C(=O)[C@H](Cl)C[C@H]2[C@@H]2CCc3cc(O)ccc3[C@H]21 | 0.8
CCO[C@H]1C[C@]2(C)[C@H](O)[C@H](Br)C[C@H]2[C@@H]2CCc3cc(O)ccc3[C@H]21 | 1.1
CCO[C@H]1C[C@]2(C)C(=O)[C@H](Br)C[C@H]2[C@@H]2CCc3cc(O)ccc3[C@H]21 | 0.8
CCO[C@H]1C[C@]2(C)[C@@H](O)[C@H](Br)C[C@H]2[C@@H]2CCc3cc(O)ccc3[C@H]21 | 16.8
CCO[C@H]1C[C@]2(C)[C@H](O)[C@H](Cl)C[C@H]2[C@@H]2CCc3cc(O)ccc3[C@H]21 | 0.8
CCO[C@H]1C[C@]2(C)[C@@H](O)[C@H](Cl)C[C@H]2[C@@H]2CCc3cc(O)ccc3[C@H]21 | 14.9
CCO[C@H]1C[C@]2(C)[C@@H](O)[C@@H](Br)C[C@H]2[C@@H]2CCc3cc(O)ccc3[C@H]21 | 0.6
CO[C@H]1C[C@]2(C)[C@@H](O)[C@H](Br)C[C@H]2[C@@H]2CCc3cc(O)ccc3[C@H]21 | 20

Other lines, results leading:

relative binding affinity (RBA) | SMILES
5.3 | C[C@@H]1Cc2cc(O)ccc2[C@H]2CC[C@]3(C)C(=O)[C@@H](Br)C[C@H]3[C@H]12
79.1 | C[C@@H]1Cc2cc(O)ccc2[C@H]2CC[C@]3(C)[C@@H](O)[C@H](Br)C[C@H]3[C@H]12
13.6 | C[C@@H]1Cc2cc(O)ccc2[C@H]2CC[C@]3(C)[C@H](O)[C@H](Br)C[C@H]3[C@H]12
16.6 | C[C@@H]1Cc2cc(O)ccc2[C@H]2CC[C@]3(C)[C@H](O)[C@H](Cl)C[C@H]3[C@H]12
4.3 | C[C@@H]1Cc2cc(O)ccc2[C@H]2CC[C@]3(C)[C@@H](O)[C@@H](Cl)C[C@H]3[C@H]12
71.5 | C[C@@H]1Cc2cc(O)ccc2[C@H]2CC[C@]3(C)[C@@H](O)[C@H](Cl)C[C@H]3[C@H]12
28.4 | C[C@@H]1Cc2cc(O)ccc2[C@H]2CC[C@]3(C)C(=O)[C@H](Br)C[C@H]3[C@H]12
7.1 | C[C@@H]1Cc2cc(O)ccc2[C@H]2CC[C@]3(C)[C@@H](O)[C@@H](Br)C[C@H]3[C@H]12
33.8 | C[C@@H]1Cc2cc(O)ccc2[C@H]2CC[C@]3(C)C(=O)[C@H](Cl)C[C@H]3[C@H]12
